The test system of experiment [1] is HeLa. In words: In vitro anticellular activity against HeLa S3 cells. Particulars: Homo sapiens. The class given is functional, cell-based. In a few lines:
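HeLa S3 cells seeded in 96-well plates on day 0, then exposed to compound for 1 h on day 1. Anticellular activity determined by a previously described method.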

In experiment [2] the test system is CCRF S-180. Briefly: Optimal dose against sarcoma 180 tumor in ddY mice. The class given is functional, Mus musculus. In a few lines:
(§1)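 Sarcoma 180 cells implanted subcutaneously in the axillary region of ddY mice on day 0. Compounds given intravenously on day 1. Tumor volume determined by a previously described method and expressed as treated/control. ED50 is the dose giving 50% inhibition of tumor growth, taken from the dose–response curve. Optimal dose also recorded.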

Experiment [3] has as its system CCRF S-180. Briefly: Treated versus control value of tumor volume was measured in ddY mice. The class given is functional, Mus musculus. In a few lines: as §1
In experiment [4] the test system is CCRF S-180. Briefly: Effective dose that gave 50 percent inhibition of sarcoma 180 tumor growth in ddY mice. The class given is functional. Particulars: Mus musculus. The essentials:
as §1

The record followed here is ChEMBL document CHEMBL1127845, “Synthesis and antitumor activity of novel 6-alkyl-6-demethylmitomycins” (J Med Chem, 1994).

Molecules are shown by their SMILES. Some results are limits rather than exact numbers.

For orientation: IC50 means the concentration at which inhibition is half-maximal. A higher IC50 goes with lower potency. In experiment [1], `COC1=C(CC(C)C)C(=O)C2=C(C1=O)[C@@H](COC(N)=O)[C@@]1(OC)[C@H]3N[C@H]3CN21` came in with an IC50 of 200 nM.

For `CCCCCC1=C(N)C(=O)C2=C(C1=O)N1C[C@@H]3N[C@@H]3[C@]1(OC)[C@@H]2COC(N)=O`, the IC50 in experiment [1] was over 10000 nM.

What is called ED50 is the dose that gives a 50% effect, or the effect in half of the subjects. High values mean a need for a large dose, low ones an effect at a small dose. On to `CO[C@@]12[C@H](COC(N)=O)C3=C(C(=O)C(CC[N+](=O)[O-])=C(N)C3=O)N1C[C@@H]1N[C@@H]12`, for which half-maximal inhibition in experiment [1] (IC50) was put at 1500 nM. In addition, the OD in experiment [2] was 15 mg/kg. The same compound showed a T/C in experiment [3] of 0.44. In experiment [4], this compound showed an ED50 of 8 mg/kg.

In experiment [1], `CCCCCC1=C(OC)C(=O)C2=C(C1=O)N1C[C@H]3[C@H](N3C)[C@]1(O)[C@H]2COC(N)=O` (stereo partly specified) yielded an IC50 of 3100 nM. In addition, the OD in experiment [2] turned out to be 20 mg/kg. In addition, in experiment [3], the T/C came out at 0.79.

`CCC1=C(N)C(=O)C2=C(C1=O)N1C[C@H]3[C@H](N3C)[C@]1(OC)[C@@H]2COC(N)=O` (stereo partly specified) had an OD in experiment [2] of 46 mg/kg. Also, the T/C in experiment [3] is 1.02.

Compound `CO[C@@]12[C@H](COC(N)=O)C3=C(C(=O)C(CC(C)C)=C(N)C3=O)N1C[C@@H]1N[C@@H]12` displayed an IC50 in experiment [1] of over 10000 nM. Moreover, the OD in experiment [2] worked out at 46 mg/kg. Besides, the T/C in experiment [3] was determined as 0.78.

In the case of `CCCCCCCCCCCC1=C(N)C(=O)C2=C(C1=O)N1C[C@@H]3N[C@@H]3[C@]1(OC)[C@@H]2COC(N)=O`, the IC50 in experiment [1] was over 10000 nM.

Turning to `CCC1=C(OC)C(=O)C2=C(C1=O)N1C[C@H]3[C@H](N3C)[C@]1(O)[C@H]2COC(N)=O` (stereo partly specified), the midpoint of inhibition in experiment [1], the IC50, lay at 300 nM. Further, the OD in experiment [2] came to 30 mg/kg. The same compound yielded a T/C in experiment [3] of 0.39. Also, the 50% effect level in experiment [4] (ED50) was put at a dose of 14 mg/kg.

In the case of `C=CCC1=C(N)C(=O)C2=C(C1=O)N1C[C@@H]3N[C@@H]3[C@]1(OC)[C@@H]2COC(N)=O`, in experiment [1], the IC50 worked out at 10000 nM. This lies in the double-digit micromolar range.

Consider `COC1=C(Cc2ccccc2)C(=O)C2=C(C1=O)[C@@H](COC(N)=O)[C@@]1(OC)[C@H]3N[C@H]3CN21`, for which the IC50 in experiment [1] amounted to 63 nM. In experiment [2], this compound had an OD of 30 mg/kg. The compound further gave a T/C in experiment [3] of 0.43. In addition, the ED50 in experiment [4] was 23 mg/kg.

`CCCCCCCCCCCCCCCCCCCC1=C(N)C(=O)C2=C(C1=O)N1C[C@@H]3N[C@@H]3[C@]1(OC)[C@@H]2COC(N)=O` returned an IC50 in experiment [1] of 9000 nM.

Consider `CO[C@@]12[C@H](COC(N)=O)C3=C(C(=O)C(Cc4ccccc4)=C(N)C3=O)N1C[C@@H]1N[C@@H]12`, for which the IC50 in experiment [1] was over 10000 nM.

Compound `CCC1=C(N)C(=O)C2=C(C1=O)N1C[C@H]3[C@H](N3C)[C@]1(O)[C@H]2COC(N)=O` (stereo partly specified) yielded an IC50 in experiment [1] of over 10000 nM. This compound showed an OD in experiment [2] of 20 mg/kg. In experiment [3], the T/C was determined as 0.8.

On to `CCC1=C(N)C(=O)C2=C(C1=O)N1C[C@@H]3N[C@@H]3[C@]1(OC)[C@@H]2COC(N)=O.ClC(Cl)Cl`, for which the 50% inhibitory concentration (IC50) in experiment [1] is over 10000 nM. The same compound registered an OD in experiment [2] of 46 mg/kg. In experiment [3], this compound came in with a T/C of 0.42. In experiment [4], this compound came in with an ED50 of 38 mg/kg.

In turn, `COC1=C(Cc2ccccc2)C(=O)C2=C(C1=O)[C@H](COC(N)=O)[C@@]1(O)[C@@H]3[C@H](CN21)N3C` (stereo partly specified) [6-BENZYL-6-DEMETHYLMITOMYCIN B] had an IC50 in experiment [1] of 520 nM. In experiment [2], this compound returned an OD of 46 mg/kg. In experiment [3], this compound gave a T/C of 0.41. Moreover, in experiment [4], the ED50 was found to be 37 mg/kg.

In experiment [1], `COC1=C(CC(C)C)C(=O)C2=C(C1=O)[C@H](COC(N)=O)[C@@]1(O)[C@@H]3[C@H](CN21)N3C` (stereo partly specified) [6-DEMETHYL-6-(2-METHYLPROPYL)MITOMYCIN B] yielded an IC50 of 6100 nM. The same compound registered an OD in experiment [2] of 20 mg/kg. Also, the T/C in experiment [3] worked out at 0.71.

For the compound `CCC1=C(OC)C(=O)C2=C(C1=O)N1C[C@@H]3N[C@@H]3[C@]1(OC)[C@@H]2COC(N)=O` [6-DEMETHYL-6-ETHYLMITOMYCIN A], the IC50 in experiment [1] came out at 17 nM. The same compound showed an OD in experiment [2] of 7.4 mg/kg. Further, the T/C in experiment [3] was determined as 0.1. For the same compound, the 50% effect level in experiment [4] (ED50) was put at a dose of 2.8 mg/kg.

As to `CCCCCCCCCCCCCCCCCCCC1=C(OC)C(=O)C2=C(C1=O)N1C[C@@H]3N[C@@H]3[C@]1(OC)[C@@H]2COC(N)=O` [6-DEMETHYL-6-N-NONADECYLMITOMYCIN A], the IC50 in experiment [1] stood at 7300 nM. In experiment [2], this compound gave an OD of 46 mg/kg. In experiment [3], this compound yielded a T/C of 0.69.

Take `CCCCCC1=C(OC)C(=O)C2=C(C1=O)N1C[C@@H]3N[C@@H]3[C@]1(OC)[C@@H]2COC(N)=O` [6-DEMETHYL-6-N-PENTYLMITOMYCIN A]: the 50% inhibitory concentration (IC50) in experiment [1] was 87 nM. Also, in experiment [2], the OD turned out to be 30 mg/kg. This compound also yielded a T/C in experiment [3] of 0.37. Also, the ED50 in experiment [4] worked out at 19 mg/kg.

`CCCCCCCCCCCC1=C(OC)C(=O)C2=C(C1=O)N1C[C@@H]3N[C@@H]3[C@]1(OC)[C@@H]2COC(N)=O` [6-DEMETHYL-6-N-UNDECYLMITOMYCIN A] gave an IC50 in experiment [1] of 640 nM. In addition, in experiment [2], the OD came to 20 mg/kg. This compound also yielded a T/C in experiment [3] of 0.8.

`COC1=C(C)C(=O)C2=C(C1=O)[C@@H](COC(N)=O)[C@@]1(OC)[C@H]3N[C@H]3CN21` [MITOMYCIN A] returned an OD in experiment [2] of 1.8 mg/kg. In experiment [3], this compound registered a T/C of 0.2. Moreover, the 50% effect level in experiment [4] (ED50) was put at a dose of 1.3 mg/kg.

Take `CO[C@@]12[C@H](COC(N)=O)C3=C(C(=O)C(C)=C(N)C3=O)N1C[C@@H]1N[C@@H]12` [MITOMYCIN]: the IC50 in experiment [1] came out at 590 nM. Besides, in experiment [2], the OD came out at 6 mg/kg. Besides, in experiment [3], the T/C amounted to 0.26. The same compound returned an ED50 in experiment [4] of 1.7 mg/kg.
